Measured values reported in ChEMBL document CHEMBL5385922 (J Med Chem, 2024).
Active and inactive are the calls of the source. The calls are words filed in the database; no cut-off is given here.

Tests used:
Platelet [1] = assay: Antiplatelet activity in human platelets assessed as inhibition of U46619-induced platelet aggregation by turbidimetric analysis; type: functional, cell-based
Method in brief: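 Washed human platelets from ACD-anticoagulated volunteer blood, stimulated with U46619 (1 μM). Aggregation measured turbidimetrically under stirring (1200 rpm) at 37 °C as the maximal increase in light transmission.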

Platelet [2] = assay: Inhibition of tumor cell-induced platelet secretion in human platelets assessed as inhibition of A549-induced ATP secretion at 100 uM by bioluminescent assay; type: functional, cell-based
Method in brief: (§1)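 Washed human platelets were co-incubated with A549 cells under TCIPA conditions (0.375% plasma, stirred, 37 °C) for 25 min in the aggregometer, then centrifuged at 13,000g for 1 min. Supernatant PDGF-BB measured by ELISA and ATP by bioluminescent assay. Mean ± SEM, at least three independent experiments.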

Platelet [3] = assay: Antiplatelet activity against tumor cells-stimulated human platelets assessed as inhibition of MDA-MB-231 cells-induced platelet aggregation at 100 uM by turbidometric aggregometry; type: functional, cell-based
Method in brief: (§2)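 Washed human platelets from ACD-anticoagulated blood of healthy volunteers, stirred at 1200 rpm, 37 °C, in 0.375% plasma. Aggregation was induced by A549 (1 × 10^4 cells/mL), MDA-MB-231 (1 × 10^2 cells/mL) or RPMI8226 (1 × 10^5 cells/mL) cells. Read-out is the maximal increase in light transmission by turbidimetric aggregometry. n = 3.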

Platelet [4] = assay: Inhibition of tumor cell-induced platelet secretion in human platelets assessed as inhibition of A549-induced PDGF secretion at 100 uM by ELISA; type: functional, cell-based; method in brief: as §1
Platelet [5] = assay: Antiplatelet activity against tumor cells-stimulated human platelets assessed as inhibition of A549 cells-induced platelet aggregation at 100 uM by turbidometric aggregometry; type: functional, cell-based; method in brief: as §2
Platelet [6] = assay: Antiplatelet activity against tumor cells-stimulated human platelets assessed as inhibition of RPMI-8226 cells-induced platelet aggregation at 100 uM by turbidometric aggregometry; type: functional, cell-based; method in brief: as §2
[7] = biological target: T1, Protein disulfide-isomerase (Homo sapiens, UniProt P07237); assay: Covalent inhibition of human recombinant PDI assessed as inhibition of E-GSH formation using Di-E-GSSG as substrate at 10 uM measured for 60 mins in presence of DTT and 1 mM GSH by fluorescence based analysis
Method in brief: (§3)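 Human rPDI incubated with compounds at 10 μM in the presence of DTT (5 μM) or GSH (1 mM). PDI activity read by Di-E-GSSG assay (E-GSH fluorescence). Mean ± SEM of three independent experiments.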
Target sequence in this assay (P07237 18-508 limits assumed): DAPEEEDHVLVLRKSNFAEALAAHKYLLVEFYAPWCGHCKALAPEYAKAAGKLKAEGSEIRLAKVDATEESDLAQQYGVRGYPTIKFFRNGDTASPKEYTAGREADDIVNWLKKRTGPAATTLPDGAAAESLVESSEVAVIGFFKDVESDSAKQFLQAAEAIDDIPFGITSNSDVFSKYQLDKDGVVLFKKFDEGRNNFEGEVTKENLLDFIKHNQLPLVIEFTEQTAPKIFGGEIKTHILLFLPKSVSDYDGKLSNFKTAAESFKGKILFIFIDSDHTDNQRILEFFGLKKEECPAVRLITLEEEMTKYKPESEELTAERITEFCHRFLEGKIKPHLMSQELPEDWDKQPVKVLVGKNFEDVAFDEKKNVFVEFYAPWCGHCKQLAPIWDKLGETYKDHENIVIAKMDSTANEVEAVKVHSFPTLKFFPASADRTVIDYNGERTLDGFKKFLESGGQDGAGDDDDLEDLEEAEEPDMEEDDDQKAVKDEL

A549 [8] = assay: Cytotoxicity against human A549 cells assessed as reduction in cell viability at 0.5 to 2 uM incubated for 48 hrs by trypan bue exclusion assay; type: functional, cell-based; details: dose 0.5-2 µM
Platelet [9] = assay: Inhibition of tumor cell-induced platelet secretion in human platelets assessed as inhibition of A549-induced ATP secretion at 1 to 5 uM by bioluminescent assay; type: functional, cell-based; details: dose 1-5 µM; method in brief: as §1
Platelet [10] = assay: Antiplatelet activity against tumor cells-stimulated human platelets assessed as inhibition of RPMI-8226 cells-induced platelet aggregation at 2 uM by turbidometric aggregometry; type: functional, cell-based; method in brief: as §2
A549 [11] = assay: Inhibition of platelet-enhanced cell growth in human A549 cells assessed as reduction in cell viability at 0.5 to 2 uM co-incubated with platelets for 48 hrs by trypan blue exclusion assay; type: functional, cell-based; details: dose 0.5-2 µM
Method in brief: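 A549 cells (1 × 10^4/well) co-incubated with washed human platelets (1 × 10^7/well) in 0.375% plasma for 48 h at 37 °C, 5% CO2. After PBS washing, viable cancer cells counted by trypan blue exclusion. Mean ± SEM, at least three independent experiments.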

Platelet [12] = assay: Antiplatelet activity against tumor cells-stimulated human platelets assessed as inhibition of MDA-MB-231 cells-induced platelet aggregation at 2 uM by turbidometric aggregometry; type: functional, cell-based; method in brief: as §2
[13] = biological target: T2, Protein disulfide-isomerase A4 (Homo sapiens, UniProt P13667); assay: Inhibition of human recombinant ERp72 assessed as inhibition of E-GSH formation using Di-E-GSSG as substrate measured for 60 mins in presence of DTT by fluorescence based analysis
T2 sequence (P13667 whole entry): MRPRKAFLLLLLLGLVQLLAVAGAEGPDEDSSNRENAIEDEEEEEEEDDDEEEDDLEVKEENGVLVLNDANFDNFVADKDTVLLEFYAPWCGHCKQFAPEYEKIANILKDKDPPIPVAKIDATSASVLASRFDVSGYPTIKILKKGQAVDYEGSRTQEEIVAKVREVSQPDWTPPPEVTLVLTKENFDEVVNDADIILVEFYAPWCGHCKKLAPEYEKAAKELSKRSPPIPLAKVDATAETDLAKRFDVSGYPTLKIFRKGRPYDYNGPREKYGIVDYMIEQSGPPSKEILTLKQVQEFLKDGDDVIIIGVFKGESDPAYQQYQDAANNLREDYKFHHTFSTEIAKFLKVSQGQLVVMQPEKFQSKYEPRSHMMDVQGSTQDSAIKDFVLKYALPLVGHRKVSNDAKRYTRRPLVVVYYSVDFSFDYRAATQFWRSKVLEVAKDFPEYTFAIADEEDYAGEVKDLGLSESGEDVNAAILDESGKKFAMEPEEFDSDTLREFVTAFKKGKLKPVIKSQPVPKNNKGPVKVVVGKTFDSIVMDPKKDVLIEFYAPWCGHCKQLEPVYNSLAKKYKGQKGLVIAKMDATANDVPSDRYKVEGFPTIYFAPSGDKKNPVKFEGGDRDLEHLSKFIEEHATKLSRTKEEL
Method in brief: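 Recombinant human ERp72 reductase activity measured with Di-E-GSSG substrate, started with DTT, by fluorometry of E-GSH formation. Mean ± SEM, n = 3.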

Platelet [14] = assay: Inhibition of tumor cell-induced platelet secretion in human platelets assessed as inhibition of A549-induced PDGF secretion at 1 to 5 uM by ELISA; type: functional, cell-based; details: dose 1-5 µM; method in brief: as §1
Platelet [15] = assay: Antiplatelet activity against tumor cells-stimulated human platelets assessed as inhibition of A549 cells-induced platelet aggregation at 2 uM by turbidometric aggregometry; type: functional, cell-based; method in brief: as §2
[16] = Stability of the compound in aqueous solution at 400 uM measured after 30 mins by UPLC-MS analysis; type: physicochemical; details: buffer, 0.5 h
Method in brief: (§4)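 Compounds (400 μM) incubated in water with or without GSH (4 mM) at 37 °C for 30 min. Diluted 1:1 with methanol, then analysed by UPLC-MS on a BEH C18 column (water/acetonitrile gradient, 0.4 mL/min, 40 °C) in positive/negative ion mode.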

[17] = biological target: T1, Protein disulfide-isomerase; assay: Non-covalent inhibition of human recombinant PDI assessed as inhibition of E-GSH formation using Di-E-GSSG as substrate at 10 uM measured for 60 mins in presence of DTT and 1 mM GSH by fluorescence based analysis; method in brief: as §3
Target sequence in this assay (P07237 18-508 limits assumed): as the sequence (P07237 18-508 limits assumed) above

[18] = GSH reactivity in aqueous solution assessed as GSH-adduct formation at 400 uM incubated for 30 mins in presence of GSH by UPLC-MS analysis; type: physicochemical; details: buffer, 0.5 h; method in brief: as §4
[19] = biological target: T1, Protein disulfide-isomerase; assay: Covalent inhibition of PDI (unknown origin) by GSSG fluorescence assay
Target sequence in this assay (P07237 whole entry): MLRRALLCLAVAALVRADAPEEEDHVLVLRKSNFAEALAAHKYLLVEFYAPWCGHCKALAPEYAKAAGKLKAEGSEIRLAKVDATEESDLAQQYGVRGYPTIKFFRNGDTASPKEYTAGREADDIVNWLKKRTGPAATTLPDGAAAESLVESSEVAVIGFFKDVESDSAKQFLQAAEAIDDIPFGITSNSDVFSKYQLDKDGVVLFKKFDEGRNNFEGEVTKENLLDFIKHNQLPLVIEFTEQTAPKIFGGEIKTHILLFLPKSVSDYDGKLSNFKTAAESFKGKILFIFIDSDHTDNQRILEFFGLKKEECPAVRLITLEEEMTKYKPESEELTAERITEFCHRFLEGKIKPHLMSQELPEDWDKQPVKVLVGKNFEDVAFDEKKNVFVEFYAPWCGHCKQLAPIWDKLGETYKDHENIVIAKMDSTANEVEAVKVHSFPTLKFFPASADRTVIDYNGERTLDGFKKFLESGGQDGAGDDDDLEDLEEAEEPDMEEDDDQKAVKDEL

RPMI-8226 [20] = assay: Cytotoxicity against human RPMI-8226 cells assessed as reduction in cell viability at 0.001 to 10 uM incubated for 72 hrs by resazurin assay; type: functional, cell-based; details: dose 0.001-10 µM
Method in brief: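 RPMI8226 cells exposed to compounds for 72 h at 37 °C, 5% CO2 with DMSO control; viability measured by resazurin assay, n = 4.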

U-87 MG = assay: Cytotoxicity against human U87 cells assessed as reduction in cell viability incubated for 24 hrs by resazurin assay; type: functional, cell-based, U-87MG ATCC
Method in brief: (§5)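 Cell lines kept at 37 °C in humidified 5% CO2. Cells exposed to compounds for 24 h with DMSO control; viability measured by resazurin assay. Mean ± SEM, n = 3.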

[21] = biological target: T1, Protein disulfide-isomerase; assay: Covalent inhibition of PDI (unknown origin) by insulin aggregation assay
Target sequence in this assay (P07237 whole entry): as above

Platelet [22] = assay: Antiplatelet activity against tumor cells-stimulated human platelets assessed as inhibition of MDA-MB-231 cells-induced platelet aggregation at 1 uM by turbidometric aggregometry; type: functional, cell-based; method in brief: as §2
Platelet [23] = assay: Inhibition of tumor cell-induced platelet secretion in human platelets assessed as inhibition of A549-induced PDGF secretion at 1 uM by ELISA; type: functional, cell-based; method in brief: as §1
Platelet [24] = assay: Antiplatelet activity against tumor cells-stimulated human platelets assessed as inhibition of A549 cells-induced platelet aggregation at 1 uM by turbidometric aggregometry; type: functional, cell-based; method in brief: as §2
Platelet [25] = assay: Antiplatelet activity against tumor cells-stimulated human platelets assessed as inhibition of RPMI-8226 cells-induced platelet aggregation at 1 uM by turbidometric aggregometry; type: functional, cell-based; method in brief: as §2
Platelet [26] = assay: Inhibition of tumor cell-induced platelet secretion in human platelets assessed as inhibition of A549-induced ATP secretion at 1 uM by bioluminescent assay; type: functional, cell-based; method in brief: as §1
RPMI-8226 [27] = assay: Cytotoxicity against human RPMI-8226 cells assessed as reduction in cell viability incubated for 24 hrs by resazurin assay; type: functional, cell-based; method in brief: as §5
MDA-MB-231 = assay: Cytotoxicity against human MDA-MB-231 cells assessed as reduction in cell viability incubated for 24 hrs by resazurin assay; type: functional, cell-based; method in brief: as §5
Platelet [28] = assay: Antiplatelet activity in human platelets assessed as inhibition of U46619-induced platelet aggregation upto 40 uM by turbidimetric analysis; type: functional, cell-based
Platelet [29] = assay: Antiplatelet activity in human platelets assessed as inhibition of collagen-induced platelet aggregation upto 40 uM by turbidimetric analysis; type: functional, cell-based
A549 [30] = assay: Cytotoxicity against human A549 cells assessed as reduction in cell viability incubated for 24 hrs by resazurin assay; type: functional, cell-based; method in brief: as §5
[31] = biological target: T1, Protein disulfide-isomerase; assay: Non-covalent inhibition of PDI (unknown origin) by GSSG fluorescence assay
Target sequence in this assay (P07237 whole entry): as above

CC(=O)Oc1ccccc1C(=O)O [ASPIRIN]
IC50 (Platelet [1]): > 200 µM | inhibition (Platelet [2]): inactive | Activity (Platelet [3]): inactive | inhibition (Platelet [4]): inactive | Activity (Platelet [5]): inactive | Activity (Platelet [6]): inactive

CC(=O)OC[C@H]1O[C@H](OC2=CC(=O)c3cccc(O)c3C2=O)[C@H](OC(C)=O)[C@@H](OC(C)=O)[C@@H]1OC(C)=O
inhibition [7]: Active | Activity (A549 [8]): inactive | inhibition (Platelet [9]): Active | Activity (Platelet [10]): Active | inhibition (A549 [11]): Active | Activity (Platelet [12]): Active | IC50 [13]: 4.01 µM | inhibition (Platelet [14]): Active | Activity (Platelet [15]): Active

COc1ccc(SC2=C(c3ccc(O)cc3O)C(=O)c3c(O)cccc3C2=O)cc1
Stability [16]: Stable | inhibition [17]: Active | Activity [18]: Not Active

COc1ccc(N2C(=O)/C(=C\c3ccc([N+](=O)[O-])s3)SC2=S)cc1
IC50 [19]: 2.9 µM | Activity (RPMI-8226 [20]): Active

CC(=O)O[C@@H]1O[C@H](CSC2=CC(=O)c3cccc(O)c3C2=O)[C@@H](OC(C)=O)[C@H](OC(C)=O)[C@H]1OC(C)=O
inhibition [7]: Active | Activity (A549 [8]): inactive | inhibition (Platelet [9]): Active | Activity (Platelet [10]): Active | inhibition (A549 [11]): Active | Activity (Platelet [12]): Active | inhibition (Platelet [14]): Active | Activity (Platelet [15]): Active | IC50 (U-87 MG): > 20 µM

C#CCCCNC(=O)[C@@H](CCNC(=O)[C@H](Cc1ccccc1)NC(=O)OC(C)(C)C)Cc1ccc(OS(=O)(=O)C=C)cc1
IC50 [21]: 1.7 µM

CC(=O)OC[C@H]1O[C@@H](SC2=C(c3ccc(O)cc3O)C(=O)c3c(O)cccc3C2=O)[C@H](OC(C)=O)[C@@H](OC(C)=O)[C@@H]1OC(C)=O
inhibition [7]: Active | Activity [18]: Active

COc1cccc(SC2=CC(=O)c3cccc(O)c3C2=O)c1
inhibition [7]: Active

CCCSc1nc(N[C@@H]2C[C@H]2c2ccc(F)c(F)c2)c2nnn([C@@H]3C[C@H](OCCO)[C@@H](O)[C@H]3O)c2n1
Activity (Platelet [22]): inactive | inhibition (Platelet [23]): inactive | Activity (Platelet [24]): inactive | Activity (Platelet [25]): inactive | inhibition (Platelet [26]): inactive

CC(C)(C)CN(C(=O)CCl)C1CCS(=O)(=O)C1 (stereo unspecified)
IC50 (RPMI-8226 [27]): Not Active | IC50 (MDA-MB-231): Not Active | Activity (Platelet [28]): inactive | Activity (Platelet [29]): inactive | IC50 (A549 [30]): Not Active

C#CC(=O)N(c1ccc(OC)cc1OC)C(C(=O)NCC(=O)OCC)c1cccs1 (stereo unspecified)
IC50 [21]: 10 µM

O=c1c(O[C@@H]2O[C@H](CO)[C@@H](O)[C@H](O)[C@H]2O)c(-c2ccc(O)c(O)c2)oc2cc(O)cc(O)c12 [ISOQUERCETIN]
inhibition [17]: Active | IC50 [31]: 7.1 µM
